# The list is not random: actives were taken first. Their share in the collection is about 2.1%.
# FN deposit inh – inhibitors of fibronectin matrix deposition, primary screen, AH1F cells, Alexa488-fibronectin fluorescence, plate reader | inhibition, % at 12.6 µM | AID 743247, 2014 | actives 0.086% (n = 350,000) | AH1F fibroblasts, overnight;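 active = mean inhibition across replicates of 30% or more, regardless of how many single replicates reach that level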
#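 Material: AH1F fibroblast monolayer depositing Alexa488-labelled fibronectin into matrix / Amount: 10000 AH1F cells per well / Signal: fluorescence 485/525 nm / Medium: DMEM, 2% serum / Compound: single dose, pinned / Incubation: 1 h cell adhesion before compound, then overnight fibronectin incubation / Reagent: Alexa488-FN, 24 nM final / Read-out: inhibition of fibronectin deposition signal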
# ARNT-TACC3 inh – disruptors of ARNT/TACC3 protein interaction, primary screen, biochemical, AlphaScreen, single concentration; AlphaScreen His-ARNT PAS-B/GST-TACC3 binding, luminescence; TACC3 fragment carries E629A point mutation; AID 623870, 2012; inhibition, % at 9.99 µM; Transforming acidic coiled-coil-containing protein 3 (Homo sapiens), Q9Y6A5; actives 0.66% (n = 390,000);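 active = mean inhibition of replicates at least 50% and at least half of replicates each reaching 50%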
# FGF22 binding – binders of human FGF22 protein, primary screen, FGF22 synaptogenesis inhibitor project, biophysical, thermal shift, single point; Fibroblast growth factor 22 (Homo sapiens), Q9HCT0; actives 1.5% (n = 340,000); recombinant FGF22 thermal shift, SYPRO orange fluorescence; percent of sucrose octasulfate shift, DMSO zero; AID 651658, 2012; activity (Tm shift, normalised), % at 9.99 µM;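 active = mean Tm shift, scaled 0 neutral to 100 positive control, at about 1.3% or above, every replicate too, limit read from the data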
# PDI inh – inhibitors of human PDI, primary screen, biochemical, turbidity, single point, plate reader. inhibition, % at 10 µM. actives 0.052% (n = 350,000). Protein disulfide-isomerase (Homo sapiens), P07237. PDI insulin aggregation turbidity, A650, 90 min;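 active = mean inhibition across replicates of 30% or more, whatever share of single replicates reach that level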
# AF4-AF9 inh – inhibitors of AF4 peptide binding to AF9, primary screen, biochemical, AlphaScreen, biotin-AF4 peptide, FLAG-AF9, single point; Protein AF-9 (Homo sapiens), P42568; inhibition, % at 10 µM; actives 0.47% (n = 350,000); AID 651704, 2012;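 active = every replicate reaching a set inhibition limit, whatever the replicate mean, cut at about 25% in these data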
# Target sequence (P42568 whole entry, looked up): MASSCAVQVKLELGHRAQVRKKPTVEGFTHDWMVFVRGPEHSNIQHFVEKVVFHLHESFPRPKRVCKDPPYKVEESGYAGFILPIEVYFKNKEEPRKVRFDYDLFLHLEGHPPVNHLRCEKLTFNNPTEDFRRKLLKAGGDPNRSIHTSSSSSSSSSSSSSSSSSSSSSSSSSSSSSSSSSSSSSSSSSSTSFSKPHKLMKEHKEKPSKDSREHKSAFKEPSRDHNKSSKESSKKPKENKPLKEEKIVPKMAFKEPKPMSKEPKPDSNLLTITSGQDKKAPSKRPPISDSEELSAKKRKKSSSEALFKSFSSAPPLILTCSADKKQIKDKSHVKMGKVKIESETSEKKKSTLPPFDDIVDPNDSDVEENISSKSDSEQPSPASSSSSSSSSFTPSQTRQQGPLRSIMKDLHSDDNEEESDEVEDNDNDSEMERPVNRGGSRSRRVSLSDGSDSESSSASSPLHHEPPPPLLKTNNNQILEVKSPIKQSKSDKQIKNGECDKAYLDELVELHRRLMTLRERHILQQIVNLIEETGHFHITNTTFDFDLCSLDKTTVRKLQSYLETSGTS
# ERp5 inh – inhibitors of ERp5-driven insulin aggregation, primary screen, biochemical, turbidity, absorbance 650 nm, single point. Protein disulfide-isomerase A6 (Homo sapiens), Q15084. 90 min. inhibition, % at 9.99 µM. actives 0.05% (n = 350,000). AID 651711, 2012;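 active = mean replicate inhibition above about 25%, with every replicate also reaching it, limit read from the data, passing the limit was not always enough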
# Hits are given with their value; n = inactive; u = inconclusive; x = not tested or not shown.
SMILES,FN deposit inh,ARNT-TACC3 inh,FGF22 binding,PDI inh,AF4-AF9 inh,ERp5 inh
CN(C)C(=O)C[C@H]1CC[C@@H]2[C@H](COc3ccc(NC(=O)C4CCC4)cc3C(=O)N2C)O1,n,x,x,x,n,n
O=C(COC(=O)c1ccccn1)Nc1ccccc1OC(F)F,n,n,43,n,n,n
CC(Oc1ccccc1)C(=O)Nc1nc(-c2ccccn2)cs1 (centres undefined),n,68,n,n,n,n
C/C=C/c1cccc(-c2nc(C(=O)NCc3ccc(OC)cc3)cc3c2[C@H](CCO)N([S@@](=O)C(C)(C)C)C3)c1,n,n,n,x,n,n
O=C(Nc1ccccc1NC(=O)c1csnn1)c1csnn1,n,n,43,n,n,n
C[C@H](CO)N1C[C@H](C)[C@@H](CN(C)S(=O)(=O)c2cn(C)cn2)Oc2c(NC(=O)Cc3ccccc3)cccc2C1=O,n,x,x,x,x,x
COCC(=O)Nc1ccc2c(c1)C(=O)N(C)[C@@H]1CC[C@@H](CC(=O)NCc3ccccc3Cl)O[C@H]1CO2,38,n,n,x,x,x
CC=Cc1ccc2n(c1=O)C[C@@H]1[C@@H](CO)[C@H](C(=O)N(C)C)N(C(=O)CC3CC3)[C@H]21 (mixture of isomers),x,n,n,x,n,n
CSc1nsc(SCC(=O)Nc2nc3ccccc3s2)n1,n,n,44,n,n,n
Cc1nn(C)c(C)c1CNC(=O)Nc1ccc(Cl)cc1,n,n,n,n,n,n
CC(NS(=O)(=O)OCC(Cl)(Cl)Cl)c1ccc(Br)cc1 (centres undefined),n,n,43,n,n,n
C[C@@H]1CCCCO[C@H](CN(C)C(=O)Nc2ccc(F)cc2)[C@@H](C)CN([C@H](C)CO)C(=O)c2cc(NC(=O)Nc3ccccc3)ccc2O1,n,n,n,x,43.2,n
O=C(C[n+]1ccccc1)N/N=C/c1ccccc1[N+](=O)[O-],n,x,43,n,n,n
O=C(NC(=S)NNC(=O)c1cnccn1)c1ccc(Cl)cc1,n,54,n,n,n,n
COc1ccccc1NC(=O)N1C[C@@H](O)COC[C@H]2O[C@H](CC(=O)NCCc3ccncc3)CC[C@@H]21,n,n,n,x,n,n
Cc1ccc(S(=O)(=O)Nc2ccc3c(c2)C(=O)N([C@H](C)CO)C[C@@H](C)[C@@H](CN(C)S(=O)(=O)c2c(C)noc2C)O3)cc1,x,n,n,x,n,n
CN1C(=O)c2cc(NC(=O)C3CCCC3)ccc2OC[C@H]2O[C@@H](CC(=O)NCCc3ccncc3)CC[C@@H]21,n,x,n,x,n,n
O=C(Nc1nnc(C2=COCCO2)o1)c1ccc(F)cc1,x,49.7,n,n,n,n
CCOc1c2ccc(C(=O)NCCc3ccc(C)cc3)cc2nn1CC,n,x,n,n,n,n
COC1=C(Br)C(=O)c2nc(C)ccc2C1=O,n,x,n,n,n,n
O=C(c1ccccc1F)N1C[C@H]2[C@@H](c3ccccc31)[C@@H](CO)N2C(=O)C1CCCC1,x,n,n,x,n,n
COc1ccc(Cc2noc(CN3CCN(Cc4cccc(Cl)c4)CC3)n2)cc1OC,x,n,43.7,n,n,n
CCC(=O)Nc1ccc2c(c1)C(=O)N(C)[C@@H]1CC[C@@H](CC(=O)NCC3CC3)O[C@@H]1CO2,n,n,n,x,n,48
COc1ccc(C#Cc2ccc([C@H]3[C@@H](CO)N4CCCCN(Cc5ccccc5F)C[C@H]34)cc2)cc1,n,n,n,x,29,n
C[C@@H]1CN([C@@H](C)CO)C(=O)c2cc(-c3ccccc3F)cnc2O[C@@H]1CN(C)Cc1ccccc1,n,n,n,x,n,n
SMILES,FN deposit inh,ARNT-TACC3 inh,FGF22 binding,PDI inh,AF4-AF9 inh,ERp5 inh
S=C(Nc1ccc(Oc2ccccc2)cc1)N1CCN(c2ccccn2)CC1,n,n,43,n,n,n
COc1ccc2c3c(n(C)c2c1)[C@@H](CO)NCC31CCN(Cc2ccc(-c3ccccn3)cc2)CC1,x,x,n,x,u,n
C[C@@H]1CN([C@@H](C)CO)C(=O)c2cc(NC(=O)CCC(F)(F)F)ccc2O[C@H]1CN(C)S(=O)(=O)c1ccc(F)cc1,n,n,n,x,n,n
C[C@H]1CN([C@@H](C)CO)C(=O)c2cc(C#CC3CCCCC3)cnc2O[C@@H]1CN(C)S(=O)(=O)c1cccc(F)c1,n,n,n,x,32.3,n
O=C(NCC[C@H]1CC[C@H](NS(=O)(=O)Cc2ccccc2)[C@H](CO)O1)C1CCOCC1,x,n,n,x,n,n
Cc1c(CCO)c(=O)n(-c2ccccc2)n1S(=O)(=O)c1c(Cl)cc(Cl)cc1Cl,n,57,x,n,x,x
O=C1C2C3CCC(O3)C2C(=O)N1c1nccs1 (centres undefined),n,n,n,n,n,n
CC(=Nc1ccccc1)c1sc2ccccc2c1O,x,n,n,n,26,n
CCOc1ccc(CCNC(=O)CS(=O)(=O)Cc2nc(-c3ccc(OC)cc3)oc2C)cc1,n,n,n,n,n,n
CCC(=O)Nc1ccc2c(c1)C(=O)N(C)[C@H]1CC[C@@H](CC(=O)NCC3CC3)O[C@@H]1CO2,n,n,n,x,n,78
O=C(Cc1ccc(F)cc1)Nc1cccc(-c2ccc3nncn3n2)c1,n,n,43.5,n,n,n
COc1ccc(NC(=O)N(C)C[C@H]2OCCCC[C@H](C)Oc3ccc(NS(=O)(=O)c4ccc(Cl)cc4)cc3C(=O)N([C@H](C)CO)C[C@@H]2C)cc1,n,n,n,x,n,n
COCCCNC(=S)NC1CC2CCC(C1)N2Cc1ccccc1 (centres undefined),n,n,43,n,n,n
OC[C@@H]1[C@H](c2ccc(C#CC3CCCC3)cc2)[C@H]2CN(CCC(F)(F)F)CCCCN12,x,n,n,x,25,n
CN(C)C(=O)C[C@H]1C[C@H]2c3cc(NC(=O)c4cccnc4)ccc3O[C@H]2[C@H](CO)O1,n,n,n,x,n,n
Cc1cccc(-c2cc(NCCc3cccnc3)n3nccc3n2)c1,n,x,43.2,n,n,n
CC(=O)Nc1ccc2c(c1)Cc1ccc(Cl)cc1-2,n,n,n,n,n,n
Cc1c(C(=O)N/N=C/c2ccccn2)nnn1-c1nonc1N,n,42.9,n,n,n,n
CN(C)C(=O)c1cccc(-c2ccc3c(c2)[C@@H]2[C@@H](CCN2C(=O)C2CCCCC2)[C@@H](CO)N3)c1,n,n,n,x,x,x
Brc1ccc2c(c1)-c1ccccc1C1=NCCN12,n,x,43.4,n,n,n
